Measurements taken from ChEMBL document CHEMBL1909512, “Indolin-2-one p38α inhibitors III: bioisosteric amide replacement” (Bioorg Med Chem Lett, 2011).
Each block holds one molecule with its values, some of them ahead of it.

Key:
[1] = target: T1, Mitogen-activated protein kinase 14 (Homo sapiens, UniProt Q16539); test: Inhibition of human p38alpha using biotinylated ATF2 as substrate at 60 uM preincubated for 1 hr measured after 1 hr by FRET assay
Blood = test: Inhibition of LPS-induced TNFalpha release in human whole blood after 24 hrs by ELISA; type: functional, tissue-based
[2] = Metabolic stability in rat liver microsomes assessed as compound turnover at 5 uM after 30 mins in presence of NADPH; type: ADME, Microsome; details: read-out: Drug metabolism
In short: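 5 µM test compound incubated with rat or human hepatic microsomes (1 mg/mL) plus NADPH for 30 min at 37 °C; result given as % turnover.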

[3] = Metabolic stability in human liver microsomes assessed as compound turnover at 5 uM after 30 mins in presence of NADPH; type: ADME, Microsome; details: read-out: Drug metabolism
Liver microsomes [4] = test: Metabolic stability in human liver microsomes assessed as compound turnover at 5 uM after 30 mins in absence of NADPH; type: ADME, Microsome; details: 0.5 h
CHO [5] = test: Cytotoxicity against CHO cells; type: cell-based; details: Cricetulus griseus
[6] = target: T1, Mitogen-activated protein kinase 14
Cytochrome P450 3A4 = Cytochrome P450 3A4 (Homo sapiens, UniProt P08684); test: Inhibition of human CYP3A4; type: ADME
Cytochrome P450 2C9 = Cytochrome P450 2C9 (Homo sapiens, UniProt P11712); test: Inhibition of human CYP2C9; type: ADME
Cytochrome P450 2C19 = Cytochrome P450 2C19 (Homo sapiens, UniProt P33261); test: Inhibition of human CYP2C19; type: ADME
Cytochrome P450 2D6 = Cytochrome P450 2D6 (Homo sapiens, UniProt P10635); test: Inhibition of human CYP2D6; type: ADME
Liver microsomes [7] = test: Metabolic stability in human liver microsomes in absence of NADPH; type: ADME, Microsome
Liver microsomes [8] = test: Metabolic stability in rat liver microsomes in absence of NADPH; type: ADME, Microsome
[9] = Apparent passive permeability from apical to basolateral side of the human Caco2 cells at 12.5 uM; type: ADME, cell-based; details: Caco-2
In short: (§1)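 Passive permeability across Caco-2 monolayer measured with 12.5 µM test compound in both directions (apical-to-basal and basal-to-apical); Papp reported in 10^-6 cm/s.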

[10] = Apparent passive permeability from basolateral to apical side of the human Caco2 cells at 12.5 uM; type: ADME, cell-based; details: Caco-2; in short: as §1
CHO [11] = test: Cytotoxicity against CHO cells at 200 uM; type: cell-based, Cricetulus griseus; details: chinese hamster
[12] = Half life in rat at 1 mg/kg, iv; type: ADME, organism-based; design: dose 1 mg/kg, route intravenous; details: in vivo
[13] = Cmax in rat at 1 mg/kg, iv; type: ADME, organism-based; design: dose 1 mg/kg, route intravenous; details: in vivo
[14] = Clearance in rat at 1 mg/kg, iv; type: ADME, organism-based; design: dose 1 mg/kg, route intravenous; details: in vivo
[15] = AUC (0 to infinity) in rat at 1 mg/kg, iv; type: ADME, organism-based; design: time infinity, dose 1 mg/kg, route intravenous; details: plasma
[16] = Volume of distribution at steady state in rat at 1 mg/kg, iv; type: ADME, organism-based; design: dose 1 mg/kg, route intravenous; details: in vivo, read-out: Vdss
[17] = Mean residence time in rat at 1 mg/kg, iv; type: ADME, organism-based; design: dose 1 mg/kg, route intravenous; details: in vivo
[18] = Cmax in rat at 10 mg/kg, po; type: ADME, organism-based; design: dose 10 mg/kg, route oral; details: in vivo
[19] = AUC (0 to infinity) in rat at 10 mg/kg, po; type: ADME, organism-based; design: time infinity, dose 10 mg/kg, route oral; details: plasma
[20] = Oral bioavailability in rat at 10 mg/kg; type: ADME, organism-based; details: in vivo
Rattus norvegicus = test: Antiinflammatory activity in rat assessed as inhibition of LPS-induced TNFalpha production plasma administered orally 1 hr prior to LPS challenge measured after 1.5 hrs by ELISA; type: functional
hERG = hERG (Homo sapiens, UniProt Q12809); test: Inhibition of human ERG expressed in HEK293 cells at 10 uM; type: cell-based; details: HEK293 cells that express hERG
[21] = target: T2, 5-hydroxytryptamine receptor 1B (Homo sapiens, UniProt P28222); test: Inhibition of 5-HT1B
[22] = target: T3, RAF proto-oncogene serine/threonine-protein kinase (Homo sapiens, UniProt P04049); test: Inhibition of cRaf
[23] = target: T4, High affinity nerve growth factor receptor (Homo sapiens, UniProt P04629); test: Inhibition of human TrkA
Cytochrome P450 1A2 = target: T5, Cytochrome P450 1A2 (Homo sapiens, UniProt P05177); test: Inhibition of human CYP1A2; type: ADME
T5 sequence (P05177 whole entry): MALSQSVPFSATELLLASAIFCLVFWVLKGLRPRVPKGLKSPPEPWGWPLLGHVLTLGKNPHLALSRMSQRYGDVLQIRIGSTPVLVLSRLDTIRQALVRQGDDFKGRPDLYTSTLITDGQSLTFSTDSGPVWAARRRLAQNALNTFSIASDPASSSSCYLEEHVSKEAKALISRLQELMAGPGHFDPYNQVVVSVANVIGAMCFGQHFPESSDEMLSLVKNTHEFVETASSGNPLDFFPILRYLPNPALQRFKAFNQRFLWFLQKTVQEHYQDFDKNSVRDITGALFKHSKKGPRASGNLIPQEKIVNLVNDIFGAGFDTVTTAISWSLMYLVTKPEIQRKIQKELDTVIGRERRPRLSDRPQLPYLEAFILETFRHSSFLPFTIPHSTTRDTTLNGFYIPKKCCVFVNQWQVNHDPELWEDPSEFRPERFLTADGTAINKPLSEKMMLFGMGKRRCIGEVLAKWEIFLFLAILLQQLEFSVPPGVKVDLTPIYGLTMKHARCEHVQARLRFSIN

[24] = target: T2, 5-hydroxytryptamine receptor 1B; details: 10 uM
[25] = target: T3, RAF proto-oncogene serine/threonine-protein kinase; details: 10 uM
[26] = target: T4, High affinity nerve growth factor receptor; details: 10 uM
Target sequence in this assay (P04629 33-796 limits assumed): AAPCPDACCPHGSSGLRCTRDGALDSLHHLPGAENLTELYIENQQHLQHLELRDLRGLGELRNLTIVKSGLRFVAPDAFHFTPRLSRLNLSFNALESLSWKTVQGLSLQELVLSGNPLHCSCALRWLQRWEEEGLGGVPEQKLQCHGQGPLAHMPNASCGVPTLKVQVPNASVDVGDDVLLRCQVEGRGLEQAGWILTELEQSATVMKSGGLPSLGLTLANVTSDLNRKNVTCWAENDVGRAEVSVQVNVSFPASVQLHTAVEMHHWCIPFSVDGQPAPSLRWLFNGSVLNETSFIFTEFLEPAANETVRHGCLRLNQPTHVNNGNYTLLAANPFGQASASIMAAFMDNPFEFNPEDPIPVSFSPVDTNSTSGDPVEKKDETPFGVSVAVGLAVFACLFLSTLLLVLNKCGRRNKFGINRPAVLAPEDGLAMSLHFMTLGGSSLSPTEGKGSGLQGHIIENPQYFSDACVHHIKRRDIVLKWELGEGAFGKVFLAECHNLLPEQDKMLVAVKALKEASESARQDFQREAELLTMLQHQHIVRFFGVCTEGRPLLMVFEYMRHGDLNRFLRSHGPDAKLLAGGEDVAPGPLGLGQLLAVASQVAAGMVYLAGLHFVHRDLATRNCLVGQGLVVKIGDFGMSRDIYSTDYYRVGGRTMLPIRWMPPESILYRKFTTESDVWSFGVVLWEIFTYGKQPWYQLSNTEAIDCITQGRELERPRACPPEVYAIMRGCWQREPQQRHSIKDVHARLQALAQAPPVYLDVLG

CHO [27] = test: Cytotoxicity against CHO cells at 100 uM; type: cell-based, Cricetulus griseus; details: chinese hamster

T1 sequence (Q16539 whole entry): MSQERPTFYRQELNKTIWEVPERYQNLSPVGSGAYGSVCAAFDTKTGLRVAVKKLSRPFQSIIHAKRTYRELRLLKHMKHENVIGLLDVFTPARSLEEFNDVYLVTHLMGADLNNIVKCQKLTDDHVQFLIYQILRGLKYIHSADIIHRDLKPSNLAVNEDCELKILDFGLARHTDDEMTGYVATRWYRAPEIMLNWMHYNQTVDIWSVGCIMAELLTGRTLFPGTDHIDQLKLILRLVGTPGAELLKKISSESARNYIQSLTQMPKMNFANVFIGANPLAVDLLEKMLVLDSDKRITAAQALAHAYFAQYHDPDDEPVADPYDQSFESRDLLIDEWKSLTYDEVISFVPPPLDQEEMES
T3 sequence (P04049 whole entry): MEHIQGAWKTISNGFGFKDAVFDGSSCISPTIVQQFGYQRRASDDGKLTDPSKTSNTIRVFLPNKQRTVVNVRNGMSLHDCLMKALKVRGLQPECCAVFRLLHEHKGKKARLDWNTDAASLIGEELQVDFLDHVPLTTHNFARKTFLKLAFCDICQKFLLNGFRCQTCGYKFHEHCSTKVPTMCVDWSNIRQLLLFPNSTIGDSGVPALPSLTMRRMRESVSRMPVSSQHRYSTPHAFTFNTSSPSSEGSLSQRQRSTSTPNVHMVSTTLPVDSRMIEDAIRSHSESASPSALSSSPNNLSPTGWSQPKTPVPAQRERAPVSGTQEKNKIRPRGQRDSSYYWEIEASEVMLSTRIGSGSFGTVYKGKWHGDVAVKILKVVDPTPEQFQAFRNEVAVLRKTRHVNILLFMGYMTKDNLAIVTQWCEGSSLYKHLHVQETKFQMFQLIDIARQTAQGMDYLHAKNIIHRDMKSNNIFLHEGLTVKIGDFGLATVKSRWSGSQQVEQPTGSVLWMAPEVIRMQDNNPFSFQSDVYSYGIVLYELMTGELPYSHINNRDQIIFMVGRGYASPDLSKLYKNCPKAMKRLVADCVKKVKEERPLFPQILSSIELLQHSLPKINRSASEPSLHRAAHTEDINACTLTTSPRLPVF
T2 sequence (P28222 whole entry): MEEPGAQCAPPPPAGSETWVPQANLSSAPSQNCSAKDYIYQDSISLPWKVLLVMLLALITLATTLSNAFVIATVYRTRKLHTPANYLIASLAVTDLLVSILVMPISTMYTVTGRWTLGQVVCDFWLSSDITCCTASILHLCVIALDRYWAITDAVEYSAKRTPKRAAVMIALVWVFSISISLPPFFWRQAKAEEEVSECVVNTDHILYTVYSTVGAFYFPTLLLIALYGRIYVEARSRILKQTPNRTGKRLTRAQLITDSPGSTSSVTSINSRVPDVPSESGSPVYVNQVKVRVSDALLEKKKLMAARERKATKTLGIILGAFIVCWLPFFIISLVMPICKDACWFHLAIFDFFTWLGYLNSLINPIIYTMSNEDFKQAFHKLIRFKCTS
Chain of Cytochrome P450 2C9 (P11712 whole entry): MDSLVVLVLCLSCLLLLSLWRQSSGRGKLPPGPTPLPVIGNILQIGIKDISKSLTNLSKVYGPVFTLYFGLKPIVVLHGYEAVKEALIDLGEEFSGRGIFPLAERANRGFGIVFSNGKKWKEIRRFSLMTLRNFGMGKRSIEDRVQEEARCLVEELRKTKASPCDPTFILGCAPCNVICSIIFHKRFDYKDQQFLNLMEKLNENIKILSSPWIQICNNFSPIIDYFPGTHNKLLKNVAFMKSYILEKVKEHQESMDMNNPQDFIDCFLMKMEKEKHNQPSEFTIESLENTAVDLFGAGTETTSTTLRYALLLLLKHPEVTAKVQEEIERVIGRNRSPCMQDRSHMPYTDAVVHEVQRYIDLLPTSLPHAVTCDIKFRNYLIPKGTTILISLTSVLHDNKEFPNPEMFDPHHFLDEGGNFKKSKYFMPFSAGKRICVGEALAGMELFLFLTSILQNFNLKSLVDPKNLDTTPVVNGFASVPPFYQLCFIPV
Chain of Cytochrome P450 2C19 (P33261 whole entry): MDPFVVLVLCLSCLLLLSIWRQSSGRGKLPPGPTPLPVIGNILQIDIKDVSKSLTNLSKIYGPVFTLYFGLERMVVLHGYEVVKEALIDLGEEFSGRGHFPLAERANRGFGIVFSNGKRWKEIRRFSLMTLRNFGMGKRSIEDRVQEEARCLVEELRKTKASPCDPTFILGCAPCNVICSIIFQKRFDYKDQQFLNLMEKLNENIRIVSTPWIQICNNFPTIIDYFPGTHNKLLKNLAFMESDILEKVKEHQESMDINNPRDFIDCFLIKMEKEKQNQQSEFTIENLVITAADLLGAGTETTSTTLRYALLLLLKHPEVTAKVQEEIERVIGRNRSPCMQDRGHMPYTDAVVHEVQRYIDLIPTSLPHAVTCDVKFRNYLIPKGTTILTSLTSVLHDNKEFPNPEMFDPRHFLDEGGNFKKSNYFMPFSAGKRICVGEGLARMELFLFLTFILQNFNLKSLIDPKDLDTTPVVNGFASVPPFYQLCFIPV
Chain of hERG (Q12809 whole entry): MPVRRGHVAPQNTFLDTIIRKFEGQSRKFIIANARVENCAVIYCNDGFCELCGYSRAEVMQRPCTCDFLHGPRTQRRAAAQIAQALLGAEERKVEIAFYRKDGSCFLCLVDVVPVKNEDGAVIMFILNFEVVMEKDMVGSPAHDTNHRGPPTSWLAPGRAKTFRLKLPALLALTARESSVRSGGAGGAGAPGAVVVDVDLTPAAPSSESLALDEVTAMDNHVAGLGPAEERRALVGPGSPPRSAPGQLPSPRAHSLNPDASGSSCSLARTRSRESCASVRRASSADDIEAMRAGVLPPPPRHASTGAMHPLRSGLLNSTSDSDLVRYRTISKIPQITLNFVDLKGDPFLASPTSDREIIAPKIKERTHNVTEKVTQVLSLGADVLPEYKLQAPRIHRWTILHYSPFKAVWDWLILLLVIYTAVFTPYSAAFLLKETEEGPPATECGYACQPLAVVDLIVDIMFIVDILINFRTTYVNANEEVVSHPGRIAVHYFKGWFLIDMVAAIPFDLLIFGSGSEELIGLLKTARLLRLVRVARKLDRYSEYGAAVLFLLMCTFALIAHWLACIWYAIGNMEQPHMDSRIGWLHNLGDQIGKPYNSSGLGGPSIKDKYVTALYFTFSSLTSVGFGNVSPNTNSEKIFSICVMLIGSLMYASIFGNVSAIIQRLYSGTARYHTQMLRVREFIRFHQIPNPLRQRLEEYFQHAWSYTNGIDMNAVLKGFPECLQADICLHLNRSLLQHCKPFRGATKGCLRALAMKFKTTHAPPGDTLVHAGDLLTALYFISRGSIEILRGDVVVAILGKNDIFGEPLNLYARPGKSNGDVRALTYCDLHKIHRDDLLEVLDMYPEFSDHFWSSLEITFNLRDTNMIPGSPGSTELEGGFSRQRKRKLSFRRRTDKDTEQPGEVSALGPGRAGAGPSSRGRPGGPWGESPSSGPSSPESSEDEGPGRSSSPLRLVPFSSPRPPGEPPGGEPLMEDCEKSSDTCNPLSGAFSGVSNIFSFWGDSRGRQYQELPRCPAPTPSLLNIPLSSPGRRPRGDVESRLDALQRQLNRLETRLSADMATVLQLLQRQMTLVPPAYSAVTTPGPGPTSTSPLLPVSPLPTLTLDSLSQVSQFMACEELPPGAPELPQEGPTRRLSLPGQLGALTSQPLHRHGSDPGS
Chain of Cytochrome P450 3A4 (P08684 whole entry): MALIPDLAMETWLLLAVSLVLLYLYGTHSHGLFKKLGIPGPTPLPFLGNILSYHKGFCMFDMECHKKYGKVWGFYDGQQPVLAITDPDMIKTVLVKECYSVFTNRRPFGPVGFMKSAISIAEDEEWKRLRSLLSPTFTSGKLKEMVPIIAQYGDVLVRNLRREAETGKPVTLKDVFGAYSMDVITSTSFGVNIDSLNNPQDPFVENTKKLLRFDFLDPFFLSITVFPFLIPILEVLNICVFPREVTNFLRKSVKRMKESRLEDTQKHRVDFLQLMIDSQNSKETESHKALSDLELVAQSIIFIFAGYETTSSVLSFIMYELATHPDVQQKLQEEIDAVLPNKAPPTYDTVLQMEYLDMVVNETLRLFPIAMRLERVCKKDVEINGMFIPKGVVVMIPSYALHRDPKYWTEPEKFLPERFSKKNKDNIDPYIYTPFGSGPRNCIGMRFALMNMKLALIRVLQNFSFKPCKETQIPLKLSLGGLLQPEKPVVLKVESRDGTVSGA

SMILES: Cc1ccn2c(N)nnc2c1-c1ccc2c(c1)NC(=O)C21CCCC1
IC50 (Blood): 2110 nM
IC50 [6]: 34 nM

SMILES: Cc1nnc(-c2ccc(C)c(-c3ccc4c(c3)NC(=O)C43CCOCC3)c2)[nH]1
IC50 (Cytochrome P450 3A4): > 25000 nM
IC50 (Cytochrome P450 2C9): > 25000 nM
IC50 (Cytochrome P450 2C19): > 25000 nM
IC50 (Cytochrome P450 2D6): > 25000 nM
IC50 (Blood): 93 nM
Stability (Liver microsomes [7]): Stable
Stability (Liver microsomes [8]): Stable
metabolised at 0.5 h, 5 µM [2]: 23%
metabolised at 0.5 h, 5 µM [3]: < 5%
Stability (Liver microsomes [4]): Stable
Papp A→B at 12.5 µM [9]: 18 ×10⁻⁶ cm/s
Papp B→A at 12.5 µM [10]: 27 ×10⁻⁶ cm/s
Activity (CHO [11]): 48%
half-life [12]: 3.1 h
Cmax [13]: 1720 ng/mL
clearance [14]: 4.2 mL/min/kg
AUC(0-inf) [15]: 4060 ng·h/mL
Vd [16]: 1 L/kg
MRT [17]: 4 h
Cmax [18]: 1100 ng/mL
AUC(0-inf) [19]: 11700 ng·h/mL
bioavailability [20]: 29%
inhibition (Rattus norvegicus): Dose-dependent effect
ED50 (Rattus norvegicus; po): 0.69 mg/kg
inhibition at 10 µM (hERG): 49%
IC50 [21]: 10000 nM
IC50 [22]: 1600 nM
IC50 [23]: 7700 nM
IC50 (Cytochrome P450 1A2): > 25000 nM
IC50 [6]: 7.6 nM
inhibition [24]: > 50%
inhibition [25]: > 50%
inhibition [26]: > 50%

SMILES: Cc1nnc(-c2ccc(C)c(-c3ccc4c(c3)NC(=O)C43CCCC3)c2)[nH]1
IC50 (Blood): 127 nM
Stability (Liver microsomes [7]): Stable
Stability (Liver microsomes [8]): Stable
metabolised at 0.5 h, 5 µM [2]: 15%
metabolised at 0.5 h, 5 µM [3]: 13%
Stability (Liver microsomes [4]): Stable
Activity (CHO [27]): 53%
IC50 [6]: 7.4 nM

SMILES: Cc1cnc(-c2ccc(C)c(-c3ccc4c(c3)NC(=O)C43CCOCC3)c2)[nH]1
Stability (Liver microsomes [7]): Stable
Stability (Liver microsomes [8]): Stable
IC50 [6]: 173 nM

SMILES: Cc1ccc2c(NC3CC3)noc2c1-c1ccc2c(c1)NC(=O)C21CCOCC1
IC50 (Blood): 8.4 nM
metabolised at 0.5 h, 5 µM [2]: 18%
metabolised at 0.5 h, 5 µM [3]: 26%
Stability (Liver microsomes [4]): Stable
Papp A→B at 12.5 µM [9]: 26 ×10⁻⁶ cm/s
Papp B→A at 12.5 µM [10]: 16 ×10⁻⁶ cm/s
IC50 (CHO [5]): 49000 nM
half-life [12]: 2.9 h
Cmax [13]: 1480 ng/mL
clearance [14]: 3.2 mL/min/kg
AUC(0-inf) [15]: 5270 ng·h/mL
Vd [16]: 0.8 L/kg
MRT [17]: 4.6 h
Cmax [18]: 479 ng/mL
AUC(0-inf) [19]: 3370 ng·h/mL
bioavailability [20]: 6%
IC50 [6]: 0.16 nM

More lines, main results first:

inhibition [1]: 60%
SMILES: Cc1ccc2c(N)n[nH]c2c1-c1ccc2c(c1)NC(=O)C21CCOCC1

IC50 (Blood): 50 nM
SMILES: Cc1ccc2c(NC3CC3)noc2c1-c1ccc2c(c1)NC(=O)C2(C)C

IC50 (Blood): 98 nM
metabolised at 0.5 h, 5 µM [2]: 5%
metabolised at 0.5 h, 5 µM [3]: < 5%
Stability (Liver microsomes [4]): Stable
SMILES: Cc1nnc(-c2ccc(C)c(-c3ccc4c(c3)NC(=O)C43CCC(F)(F)CC3)c2)[nH]1
IC50 (CHO [5]): 20000 nM

IC50 (Blood): 2 nM
SMILES: Cc1ccc2c(NC3CC3)noc2c1-c1ccc2c(c1)NC(=O)C21CCCC1

Stability (Liver microsomes [7]): Stable
Stability (Liver microsomes [8]): Stable
IC50 [6]: 880 nM
SMILES: Cc1ncc(-c2ccc(C)c(-c3ccc4c(c3)NC(=O)C43CCOCC3)c2)[nH]1

Stability (Liver microsomes [7]): Stable
Stability (Liver microsomes [8]): Stable
IC50 [6]: 741 nM
SMILES: Cc1noc(-c2ccc(C)c(-c3ccc4c(c3)NC(=O)C43CCCC3)c2)n1
